# According to ChEMBL document CHEMBL3603811, “Design, chemical synthesis and biological evaluation of 3-spiromorpholinone/3-spirocarbamate androsterone derivatives as inhibitors of 17β-hydroxysteroid dehydrogenase type 3” (Bioorg Med Chem, 2015):
# How the values were obtained:
# [1] = target: T1, 17-beta-hydroxysteroid dehydrogenase type 3 (Rattus norvegicus) (UniProt O54939); assay: Inhibition of 17beta-HSD3 in rat testes microsomes using [14C]-4-androstene-3,17-dione as substrate measured based on 18% of initial enzyme transformation at 0.1 uM after 2 hrs; conditions: Testis
# T1 sequence (whole entry): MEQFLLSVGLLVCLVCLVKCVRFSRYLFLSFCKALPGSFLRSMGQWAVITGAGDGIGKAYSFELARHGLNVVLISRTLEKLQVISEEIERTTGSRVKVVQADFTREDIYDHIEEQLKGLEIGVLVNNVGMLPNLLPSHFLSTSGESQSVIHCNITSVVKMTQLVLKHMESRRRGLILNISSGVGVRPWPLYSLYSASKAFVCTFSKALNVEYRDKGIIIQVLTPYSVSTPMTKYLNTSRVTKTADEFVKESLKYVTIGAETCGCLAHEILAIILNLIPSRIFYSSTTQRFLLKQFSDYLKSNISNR
# Summary of the method: (§1)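 Rat testis microsomes: homogenate in phosphate/sucrose/EDTA buffer pH 7.5 with protease inhibitors, spun 12,500g, then pellet from 100,000g, at 4 °C. Reaction 2 h at 37 °C in 50 mM sodium phosphate pH 7.4, 20% glycerol, 1 mM EDTA, with NADPH and [14C]-Δ4-dione (50 nM). Inhibitor in DMSO. [14C]-T and substrate identified against reference steroids and quantified. Percent transformation and percent inhibition calculated.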
# [2] = target: T1, 17-beta-hydroxysteroid dehydrogenase type 3 (Rattus norvegicus); assay: Inhibition of 17beta-HSD3 in rat testes microsomes using [14C]-4-androstene-3,17-dione as substrate measured based on 18% of initial enzyme transformation at 1 uM after 2 hrs; conditions: Testis; summary of the method: as §1
# [3] = target: T1, 17-beta-hydroxysteroid dehydrogenase type 3 (Rattus norvegicus); assay: Inhibition of 17beta-HSD3 in rat testes microsomes using [14C]-4-androstene-3,17-dione as substrate measured based on 4% of initial enzyme transformation at 1 uM after 2 hrs; conditions: Testis; summary of the method: as §1
# [4] = target: T1, 17-beta-hydroxysteroid dehydrogenase type 3 (Rattus norvegicus); assay: Inhibition of 17beta-HSD3 in rat testes microsomes using [14C]-4-androstene-3,17-dione as substrate measured based on 4% of initial enzyme transformation at 10 uM after 2 hrs; conditions: Testis; summary of the method: as §1
# LAPC4 [5] = assay: Androgenic activity in human LAPC4 cells expressing androgen receptor assessed as induction of cell proliferation at 0.1 uM after 3 days by MTS assay relative to control; format: functional
# Summary of the method: (§2)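 LAPC-4 (AR+) cells in RPMI-1640 with 5% dextran-coated charcoal-treated FBS to remove hormones. Triplicate cultures of 10,000 cells preincubated 24 h at 37 °C, 5% CO2. Compounds from 10^-2 M DMSO stock, diluted in medium, added for 3 days (final DMSO 0.05%; vehicle controls). Growth read by MTS. Androgenicity = % proliferation minus basal set at 100%.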
# LAPC4 [6] = assay: Androgenic activity in human LAPC4 cells expressing androgen receptor assessed as induction of cell proliferation at 1 uM after 3 days by MTS assay relative to control; format: functional; summary of the method: as §2
# [7] = target: T1, 17-beta-hydroxysteroid dehydrogenase type 3 (Rattus norvegicus); assay: Inhibition of 17beta-HSD3 in rat testes microsomes using [14C]-4-androstene-3,17-dione as substrate measured based on 33% of initial enzyme transformation at 0.1 uM after 2 hrs; conditions: Testis; summary of the method: as §1
# [8] = target: T1, 17-beta-hydroxysteroid dehydrogenase type 3 (Rattus norvegicus); assay: Inhibition of 17beta-HSD3 in rat testes microsomes using [14C]-4-androstene-3,17-dione as substrate measured based on 33% of initial enzyme transformation at 1 uM after 2 hrs; conditions: Testis; summary of the method: as §1
# [9] = target: T1, 17-beta-hydroxysteroid dehydrogenase type 3 (Rattus norvegicus); assay: Inhibition of 17beta-HSD3 in rat testes microsomes using [14C]-4-androstene-3,17-dione as substrate measured based on 33% of initial enzyme transformation at 10 uM after 2 hrs; conditions: Testis; summary of the method: as §1
# [10] = target: T1, 17-beta-hydroxysteroid dehydrogenase type 3 (Rattus norvegicus); assay: Inhibition of 17beta-HSD3 in rat testes microsomes using [14C]-4-androstene-3,17-dione as substrate measured based on 18% of initial enzyme transformation at 0.01 uM after 2 hrs; conditions: Testis; summary of the method: as §1
# [11] = target: T2, 17-beta-hydroxysteroid dehydrogenase type 3 (Rattus norvegicus, UniProt O54939); assay: Inhibition of 17beta-HSD3 in rat testes microsomes using [14C]-4-androstene-3,17-dione as substrate after 2 hrs; parameters: species or system Testis; summary of the method: as §1
# T2 sequence (O54939 whole entry): T1 sequence (whole entry)
# [12] = target: T3, 17-beta-hydroxysteroid dehydrogenase type 3 (Homo sapiens) (UniProt P37058); conditions: LNCaP, 0.5 uM
# T3 sequence (whole entry): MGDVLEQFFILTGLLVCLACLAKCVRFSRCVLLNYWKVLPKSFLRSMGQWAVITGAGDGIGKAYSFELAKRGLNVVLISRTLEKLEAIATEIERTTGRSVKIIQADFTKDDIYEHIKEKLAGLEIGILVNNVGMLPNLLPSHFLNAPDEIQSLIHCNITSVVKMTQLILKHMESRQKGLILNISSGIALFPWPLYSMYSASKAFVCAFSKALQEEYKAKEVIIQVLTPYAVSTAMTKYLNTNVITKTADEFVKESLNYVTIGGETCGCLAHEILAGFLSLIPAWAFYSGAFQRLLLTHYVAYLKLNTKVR
# [13] = target: T1, 17-beta-hydroxysteroid dehydrogenase type 3 (Rattus norvegicus); assay: Ratio of delta4-dione IC50 to compound IC50 for 17beta-HSD3 in rat testes microsomes; conditions: Testis
# [14] = target: T3, 17-beta-hydroxysteroid dehydrogenase type 3 (Homo sapiens); assay: Inhibition of 17beta-HSD3 (unknown origin) expressed in human LNCaP cells using [14C]-4-androstene-3,17-dione as substrate at 1 uM after 3 hrs; format: cell-based
# Summary of the method: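 LNCaP cells stably transfected with 17β-HSD3, kept under hygromycin, which was omitted during assay. 15,000 cells/well grown 3 days in protocol medium, then given 15 nM [14C]-4-androstene-3,17-dione plus inhibitor in DMSO (final 0.05%) for 3 h. Steroids extracted from medium, separated by TLC and quantified. Percent inhibition of T formation calculated.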
SMILES,inhibition [1] [%],inhibition [2] [%],inhibition [3] [%],inhibition [4] [%],Activity (LAPC4 [5]) [%],Activity (LAPC4 [6]) [%],inhibition [7] [%],inhibition [8] [%],inhibition [9] [%],inhibition [10] [%],IC50 [11] [nM],inhibition [12] [%],Ratio IC50 [13],inhibition [14] [%]
C[C@]12CC[C@@]3(C[C@@H]1CC[C@@H]1[C@@H]2CC[C@]2(C)C(=O)CC[C@@H]12)CN(Cc1ccccc1)CC(=O)O3,56,89.2,90.9,95.2,8.1,30.5,80.8,91.6,94.3,27.2,,,,
C[C@]12CC[C@@]3(C[C@@H]1CC[C@@H]1[C@@H]2CC[C@]2(C)C(=O)CC[C@@H]12)CN(Cc1ccc(-c2ccccc2)cc1)CC(=O)O3,,,,,47.7,55.1,81.9,93.1,95.2,,,,,
C[C@@H]1CN(S(=O)(=O)c2ccccc2C(F)(F)F)[C@@H](C)CN1C[C@@]1(O)CC[C@@]2(C)[C@@H](CC[C@@H]3[C@@H]2CC[C@]2(C)C(=O)CC[C@@H]32)C1,43.7,,96.4,97.1,0,0,89.4,94.4,94,32.4,13,100,,
C[C@]12CC[C@@]3(C[C@@H]1CC[C@@H]1[C@@H]2CC[C@]2(C)C(=O)CC[C@@H]12)CN(Cc1ccc(C(F)(F)F)cc1)CC(=O)O3,,,,,12.3,31.7,83.4,94,91.2,,,,,
C[C@]12CC[C@@]3(C[C@@H]1CC[C@@H]1[C@@H]2CC[C@]2(C)C(=O)CC[C@@H]12)CN(Cc1ccc(Br)cc1)CC(=O)O3,,,,,21.8,45.7,79.1,92.9,91.6,,,,,
C[C@]12CC[C@@]3(C[C@@H]1CC[C@@H]1[C@@H]2CC[C@]2(C)C(=O)CC[C@@H]12)CN(CCCCc1ccccc1)CC(=O)O3,,,,,5.3,19.2,79.9,91.1,91.3,,,,,
C[C@]12CC[C@@]3(C[C@@H]1CC[C@@H]1[C@@H]2CC[C@]2(C)C(=O)CC[C@@H]12)CN(CCCc1ccccc1)CC(=O)O3,,,,,64.9,55.5,74.9,90.5,92.3,,,,,
C[C@]12CC[C@@]3(C[C@@H]1CC[C@@H]1[C@@H]2CC[C@]2(C)C(=O)CC[C@@H]12)CN(Cc1ccc(OC(F)(F)F)cc1)CC(=O)O3,,,,,45.9,74.9,79,93.8,95.7,,,,,
C[C@]12CC[C@@]3(C[C@@H]1CC[C@@H]1[C@@H]2CC[C@]2(C)C(=O)CC[C@@H]12)CN(Cc1ccc(OCc2ccccc2)cc1)CC(=O)O3,,,,,0,16.7,80.4,90.8,93.4,,,,,
C[C@]12CC[C@@]3(C[C@@H]1CC[C@@H]1[C@@H]2CC[C@]2(C)C(=O)CC[C@@H]12)CN(S(=O)(=O)c1ccc(C(F)(F)F)cc1)CC(=O)O3,48.6,85.1,,,0,0,,,,32.9,28,,6,10
O=C1OC2(CCCCC2)CN(Cc2ccccc2)[C@H]1Cc1ccccc1,,,,,,,,,29.2,,,,,
C[C@]12CC[C@@H](O)C[C@@H]1CC[C@@H]1[C@@H]2CC[C@]2(C)C(=O)CC[C@@H]12 [ANDROSTERONE],,,,,,,,,,,90,,,
C[C@]12CC[C@@]3(C[C@@H]1CC[C@@H]1[C@@H]2CC[C@]2(C)C(=O)CC[C@@H]12)CN(CCc1ccccc1)CC(=O)O3,,,,,48.9,79.7,78.5,92.2,95.2,,,,,
O=C1OC2(CCCCC2)CN[C@H]1Cc1ccccc1,,,,,,,,,20.6,,,,,
C[C@]12CCC(=O)C=C1CC[C@@H]1[C@@H]2CC[C@]2(C)C(=O)CC[C@@H]12 [ANDROSTENEDIONE],,,,,,,,,,,169,,,
C[C@]12CC[C@@]3(C[C@@H]1CC[C@@H]1[C@@H]2CC[C@]2(C)C(=O)CC[C@@H]12)CN(CCc1ccc(C(F)(F)F)cc1)CC(=O)O3,,,,,40.2,76.1,70.7,92.1,93.3,,,,,
C[C@]12CC[C@@]3(C[C@@H]1CC[C@@H]1[C@@H]2CC[C@]2(C)C(=O)CC[C@@H]12)CN(C(=O)c1ccc(C(F)(F)F)cc1)CC(=O)O3,45.4,87.1,,,0,0,,,,24.3,88,,2,40
C[C@]12CC[C@@]3(C[C@@H]1CC[C@@H]1[C@@H]2CC[C@]2(C)C(=O)CC[C@@H]12)CN(CC(CN1CCOCC1)OC(=O)C1CCCCC1)C(=O)O3 (some centres not stated),51.5,93.1,93.9,97.2,4.8,9.4,,,,,,,,
